In PMC3755449 (Nature communications, 2013):
Counter-ions that a name gives are not always drawn.

B1: Untagged RON2L peptide (peptide)
peptide: DITQQAKDIGAGPVASCFTTRMSPPQQICLNSVVNTALSTSTQSAMK

Legend:
[1] = tested on: P. falciparum clone FVO merozoites invading RBCs; assay: Invasion assay using purified invasive merozoites; type: cell-based, Plasmodium falciparum; settings: 25 and 50 μM
Summary of the method: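 Merozoites come from an FVO line selected for prolonged free-merozoite survival. Synchronized schizonts are gradient-purified, ruptured 3 hr at 37°C, and merozoites are filtered twice through 1.2 μm. About 5×10⁷ merozoites are gassed with 2.5×10⁷ pre-warmed RBCs and a range of compound concentrations for 3–4 hr at 37°C. Free merozoites are removed at 50 g for 7 min. Rings are counted by SYBR green/MitoTracker flow cytometry; IC50 by nonlinear regression.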

[2] = tested on: schizont-infected RBCs (FVO clone); assay: Schizont rupture assay; type: cell-based, Plasmodium falciparum; settings: 30 μM
[3] = tested on: AMA1 secretion onto merozoite surface; assay: IFA of AMA1 secretion from micronemes; type: cell-based, Plasmodium falciparum; settings: non-permeabilizing IFA, 60 μM
Summary of the method: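 Schizonts rupture with or without test compound (60 μM) present beforehand. Released merozoites are probed with polyclonal anti-AMA1 antibodies by immunofluorescence under non-permeabilizing conditions to assess surface AMA1.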

[4] = target: Recombinant, his-tagged AMA1 (apical membrane antigen 1), 3D7 allele (Plasmodium falciparum (3D7 allele)) (UniProt Q7KQK5); assay: AlphaScreen or HTRF

| Molecule | inhibition of merozoite invasion [1] | merozoite release from schizont-infected RBCs [2] | AMA1 secretion from micronemes [3] | IC50 [4] |
| --- | --- | --- | --- | --- |
| Clc1cccc(C(c2ccc3[nH]cnc3c2)n2ccnc2)c1 (stereo not drawn) [NCGC00181034, Liarozole hydrochloride] | inhibited merozoite invasion | not affected | not affected |  |
| CN(C)CCCN1c2ccccc2C(C)(C)c2ccccc21 [NCGC00014044, Dimetacrine] | inhibited merozoite invasion | not affected |  |  |
| B1 |  |  |  | 100 nM |
